Data set [1] in a line: folding enthalpy; higher = less favourable; fluorescence melt of hairpins on a sequencing array, two-state fit. To be noted: sodium 0.088 M. In outline:
(§1)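 In 50 mM Na-HEPES pH 8.0 containing 25 mM NaCl, hairpins from the library on a sequenced MiSeq flow cell were imaged for Cy3 fluorescence at 2.5 °C steps up to 60 °C, with Cy3 and quencher oligos annealed. After normalisation to pre-quench Cy3 and to control constructs, two-state fits with bootstrapping gave melting temperature and folding enthalpy. Four replicates were combined by inverse-variance weighting, and fitted temperatures were shifted up by 9.35 °C to match UV melts.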

Data set [2] is described as follows: melting temperature; fluorescence melt of hairpins on a sequencing array, two-state fit, raised by 9.35 °C to match UV melts. To be noted: sodium 0.088 M. In outline:
as §1

As for GGAAAGGGAAACCCTTCC ((((.((....)).)))), the folding enthalpy in data set [1] was -23.1 kcal/mol. In addition, the Tm in data set [2] turned out to be 40 °C.
Taken in the same sequence, the figures for GGAAATACGAAAGTATCC (((..(((....)))))) were -11.3 kcal/mol and 30.8 °C.
With GGAAATGGAAACATCTCC (((.(((....))).))), in data set [1], the folding enthalpy is -9.93 kcal/mol. Moreover, the Tm in data set [2] was determined as 25.1 °C.
Consider GGAAATGGAAACATTTTC (.(((((....))))).), for which, in data set [1], the folding enthalpy is -33.7 kcal/mol. For the same sequence, in data set [2], the Tm is 38.5 °C.
With GGAAATGGAAACGTTTCC (((((.(....).))))), the folding enthalpy in data set [1] was -19.2 kcal/mol. The Tm in data set [2] turned out to be 44.1 °C.
Taken in the same sequence, the figures for GGAACACCGAAAGGTTCC (((..(((....)))))) were -18.4 kcal/mol and 42.2 °C.
The corresponding values for GGAACAGGAAACTATTCC ((((.((....)).)))) are -13.4 kcal/mol and 24.7 °C.
The corresponding values for GGAACCGAAAGGTCATCC ((((((....)))..))) are -10.8 kcal/mol and 28.6 °C.
In the case of GGAACCGAAAGGTGATCC ((((((....)))..))), the folding enthalpy in data set [1] was -14 kcal/mol. Moreover, in data set [2], the Tm was 42.8 °C.
The corresponding values for GGAACCGAAAGGTGGTCC ((((((....)))..))) are -14.7 kcal/mol and 35.4 °C.
Consider GGAACCGGAAACGGTTTC (.(((((....))))).), for which, in data set [1], the folding enthalpy was -21.3 kcal/mol. Moreover, the Tm in data set [2] was 54.5 °C.
Taken in the same sequence, the figures for GGAACGCCGAAAGGCTCC (((..(((....)))))) were -9.39 kcal/mol and 33 °C.
The corresponding values for GGAACTGAAAAGTTCC ((((((....)))))) are -38.3 kcal/mol and 56.4 °C.
Taken in the same sequence, the figures for GGAACTGGAAACAGCTCC (((.(((....))).))) were -28.5 kcal/mol and 42.5 °C.
Take GGAAGCACGAAAGTGTCC (((..(((....)))))): in data set [1], the folding enthalpy was -13.1 kcal/mol. The Tm in data set [2] worked out at 31.5 °C.
The corresponding values for GGAAGCGAAAGCTACTCC ((((((....)))..))) are -13.3 kcal/mol and 30.8 °C.
With GGAAGCGAAAGCTAGTCC ((((((....)))..))), in data set [1], the folding enthalpy was -9.98 kcal/mol. For the same sequence, the Tm in data set [2] came out at 25.8 °C.
Taken in the same sequence, the figures for GGAAGCGAAAGCTTCTCC ((((((....)))..))) were -9.47 kcal/mol and 53.3 °C.
In the case of GGAAGGCGAAAGCCGTCC (((.(((....))).))), in data set [1], the folding enthalpy is -15.5 kcal/mol. In data set [2], the Tm came to 58 °C.
On to GGAAGGCGAAAGCCTCC (((.(((....)))))), for which, in data set [1], the folding enthalpy was -14.1 kcal/mol. In addition, the Tm in data set [2] was found to be 56.9 °C.
Taken in the same sequence, the figures for GGAAGGGGAAACCCTTTC (.(((((....))))).) were -24.2 kcal/mol and 44.7 °C.
Taken in the same sequence, the figures for GGAAGGTCGAAAGACTCC (((..(((....)))))) were -13.8 kcal/mol and 33.1 °C.
As to GGAATACGAAAGTACTCC (((.(((....))).))), the folding enthalpy in data set [1] was -27.4 kcal/mol. For the same sequence, the Tm in data set [2] was 39.5 °C.
Taken in the same sequence, the figures for GGAATAGAAATATTCC ((((((....)))))) were -29.3 kcal/mol and 41.7 °C.
The corresponding values for GGAATAGGAAACTATCCC ((.((((....)))).)) are -10.9 kcal/mol and 28 °C.
Taken in the same sequence, the figures for GGAATATCGAAAGATTCC (((..(((....)))))) were -20 kcal/mol and 33.3 °C.
For the sequence GGAATCGAAAGATACTCC ((((((....)))..))), the folding enthalpy in data set [1] was -9.63 kcal/mol. The Tm in data set [2] was determined as 24.7 °C.
Taken in the same sequence, the figures for GGAATCGAAAGATATTCC ((((((....)))..))) were -16 kcal/mol and 29.7 °C.
Taken in the same sequence, the figures for GGAATCGAAAGATCTCC ((((((....))).))) were -18.4 kcal/mol and 30.8 °C.
Taken in the same sequence, the figures for GGAATCGAAAGATGTCC ((((((....))).))) were -15.6 kcal/mol and 32.5 °C.
On to GGAATCGAAAGATTGTCC ((((((....)))..))), for which the folding enthalpy in data set [1] was -11.1 kcal/mol. The Tm in data set [2] was 27.2 °C.
Taken in the same sequence, the figures for GGAATCGGAAACGATCCC ((.((((....)))).)) were -25.9 kcal/mol and 45.5 °C.
As for GGAATCTCGAAAGAGTCC (((..(((....)))))), the folding enthalpy in data set [1] is -18.4 kcal/mol. Also, the Tm in data set [2] was found to be 33.2 °C.
As to GGAATGCGAAAGCATCC (((.(((....)))))), in data set [1], the folding enthalpy was -15.9 kcal/mol. Further, the Tm in data set [2] worked out at 55.5 °C.
With GGAATGGCGAAAGCCTCC (((..(((....)))))), the folding enthalpy in data set [1] is -10.2 kcal/mol. Besides, in data set [2], the Tm was 36.7 °C.
Taken in the same sequence, the figures for GGAATGGGAAACCATCCC ((.((((....)))).)) were -24 kcal/mol and 38.6 °C.
As to GGAATGGGAAACTATTCC (((((.(....).))))), the folding enthalpy in data set [1] was -25.9 kcal/mol. For the same sequence, the Tm in data set [2] was found to be 42.3 °C.

The record behind these values is the array DNA melting data of Ke et al. (doi:10.1101/2024.01.08.574731).
